Measurements as given in ChEMBL document CHEMBL1126715, “Synthesis and tissue distribution of (m-[125I]iodobenzyl)trozamicol ([125I]MIBT): potential radioligand for mapping central cholinergic innervation” (J Med Chem, 1993).

Tests used:
Rattus norvegicus [1] = organism: Rattus norvegicus; assay: Tissue distribution in rat blood after 60 minutes (n=3); format: ADME, organism-based; conditions: in vivo, 1 h
Outline: (§1)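 Male Wistar rats (200-350 g) under ether, iv [125I]tracer (3-5 μCi in 0.1 mL 50% aqueous EtOH). At 5, 30, 60 or 180 min, blood taken by cardiac puncture and the rat killed by cardiectomy. Organs weighed and γ-counted against 1:100 dilutions of the injected dose; results in % injected dose/g, with range.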

Rattus norvegicus [2] = organism: Rattus norvegicus; assay: Tissue distribution in rat kidney after 5 minutes (n=3); format: ADME, organism-based; conditions: in vivo
Outline: (§2)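 Male Wistar rats (200-350 g) under ether anesthesia; radiotracer (3-5 μCi in 0.1 mL 50% aqueous ethanol) given iv. At 5, 30, 60 and 180 min, blood was drawn by cardiac puncture and animals were killed by cardiectomy. Organs were weighed and γ-counted against a 1:100 dilution of the injected dose. Results are given as % injected dose/g tissue; ratios are taken between tissue levels.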

Rattus norvegicus [3] = organism: Rattus norvegicus; assay: Effect of vesamicol on the accumulation in rat thyroid in group 1 (n=3); format: ADME, organism-based, Thyroid gland; conditions: in vivo
Outline: (§3)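 Male Wistar rats (n = 4/group) given iv vehicle (100 μL 50% aqueous EtOH) or dl-vesamicol (1.01 μmol/kg); 15 min later iv radiotracer (2.0 μCi in 100 μL 50% aqueous EtOH); killed 30 min post-tracer. Blood by cardiac puncture, organs weighed and γ-counted vs 1:100 injected-dose dilution; % dose/g tissue (range); tissue/blood ratios.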

Rattus norvegicus [4] = organism: Rattus norvegicus; assay: Tissue distribution in rat lung after 5 minutes (n=3); format: ADME, organism-based; conditions: in vivo; outline: as §2
Rattus norvegicus [5] = organism: Rattus norvegicus; assay: Effect of vesamicol on the accumulation in rat heart in group 2 (n=3); format: ADME, organism-based; conditions: in vivo; outline: as §3
Rattus norvegicus [6] = organism: Rattus norvegicus; assay: Tissue distribution in rat gonads after 5 minutes (n=3); format: ADME, organism-based, Gonad; conditions: in vivo; outline: as §2
Rattus norvegicus [7] = organism: Rattus norvegicus; assay: Tissue distribution in rat blood after 5 minutes (n=3); format: ADME, organism-based; conditions: in vivo; outline: as §2
Rattus norvegicus [8] = organism: Rattus norvegicus; assay: Tissue distribution in rat kidney after 180 minutes (n=3); format: ADME, organism-based; conditions: in vivo, 3 h; outline: as §2
[9] = Ratio of effect of vesamicol on the accumulation between rat brain and blood in group 2; format: ADME, organism-based; outline: as §3
Rattus norvegicus [10] = organism: Rattus norvegicus; assay: Effect of vesamicol on the accumulation in rat spleen in group 2 (n=3); format: ADME, organism-based; conditions: in vivo; outline: as §3
Rattus norvegicus [11] = organism: Rattus norvegicus; assay: Effect of vesamicol on the accumulation in rat muscle in group 1 (n=3); format: ADME, organism-based, Muscle tissue; conditions: in vivo; outline: as §3
Rattus norvegicus [12] = organism: Rattus norvegicus; assay: Tissue distribution in rat blood after 180 minutes (n=3); format: ADME, organism-based; conditions: in vivo, 3 h; outline: as §2
Rattus norvegicus [13] = organism: Rattus norvegicus; assay: Tissue distribution in rat heart after 5 minutes (n=3); format: ADME, organism-based; conditions: in vivo; outline: as §2
Rattus norvegicus [14] = organism: Rattus norvegicus; assay: Effect of vesamicol on the accumulation in rat blood in group 2 (n=3); format: ADME, organism-based; conditions: in vivo; outline: as §3
Rattus norvegicus [15] = organism: Rattus norvegicus; assay: Tissue distribution in rrat heart after 60 minutes (n=3); format: ADME, organism-based; conditions: in vivo, 1 h; outline: as §2
Rattus norvegicus [16] = organism: Rattus norvegicus; assay: Tissue distribution in rat spleen after 180 minutes (n=3); format: ADME, organism-based; conditions: in vivo, 3 h; outline: as §2
Rattus norvegicus [17] = organism: Rattus norvegicus; assay: Effect of vesamicol on the accumulation in rat brain in group 1 (n=3); format: ADME, organism-based; conditions: in vivo; outline: as §3
Rattus norvegicus [18] = organism: Rattus norvegicus; assay: Tissue distribution in rat brain after 60 minutes (n=3); format: ADME, organism-based; conditions: in vivo, 1 h; outline: as §2
Rattus norvegicus [19] = organism: Rattus norvegicus; assay: Tissue distribution in rat spleen after 60 minutes (n=3); format: ADME, organism-based; conditions: in vivo, 1 h; outline: as §2
[20] = Ratio of effect of vesamicol on the accumulation between rat brain and blood in group 1; format: ADME, organism-based; outline: as §3
Rattus norvegicus [21] = organism: Rattus norvegicus; assay: Tissue distribution in rat heart after 30 minutes (n=3); format: ADME, organism-based; conditions: in vivo, 0.5 h; outline: as §1
Rattus norvegicus [22] = organism: Rattus norvegicus; assay: Effect of vesamicol on the accumulation in rat blood in group 1 (n=3); format: ADME, organism-based; conditions: in vivo
Rattus norvegicus [23] = organism: Rattus norvegicus; assay: Effect of vesamicol on the accumulation in rat heart in group 1 […]; format: ADME, organism-based; conditions: in vivo; outline: as §3
Rattus norvegicus [24] = organism: Rattus norvegicus; assay: Tissue distribution in rat brain after 30 minutes (n=3); format: ADME, organism-based; conditions: in vivo, 0.5 h; outline: as §2
Rattus norvegicus [25] = organism: Rattus norvegicus; assay: Effect of vesamicol on the accumulation in rat gonads in group 2 (n=3); format: ADME, organism-based; conditions: in vivo; outline: as §3
Rattus norvegicus [26] = organism: Rattus norvegicus; assay: Tissue distribution in rat thyroid after 5 minutes (n=3); format: ADME, organism-based, Thyroid gland; conditions: in vivo; outline: as §1
Rattus norvegicus [27] = organism: Rattus norvegicus; assay: Tissue distribution in rat muscle after 60 minutes (n=3); format: ADME, organism-based; conditions: in vivo, 1 h; outline: as §1
Rattus norvegicus [28] = organism: Rattus norvegicus; assay: Tissue distribution in rat thyroid after 60 minutes (n=3); format: ADME, organism-based, Thyroid gland; conditions: in vivo, 1 h; outline: as §2
Rattus norvegicus [29] = organism: Rattus norvegicus; assay: Ratio of tissue distribution between rat heart and blood after 30 min; format: ADME, organism-based; conditions: other tissue, 0.5 h; outline: as §2
Rattus norvegicus [30] = organism: Rattus norvegicus; assay: Effect of vesamicol on the accumulation in rat lung in group 1 (n=3); format: ADME, organism-based; conditions: in vivo; outline: as §3
Rattus norvegicus [31] = organism: Rattus norvegicus; assay: Ratio of tissue distribution between rat brain and blood after 5 min; format: ADME, organism-based; conditions: brain, 5 min
Outline: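 Male Wistar rats (200-350 g) under ether anesthesia, iv radiotracer (3-5 μCi in 0.1 mL 50% aqueous ethanol). At 5, 30, 60, 180 min blood taken by cardiac puncture, animal killed by cardiectomy; organs weighed, γ-counted against 1:100 injected-dose dilution; % injected dose/g tissue; brain/blood ratio.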

Rattus norvegicus [32] = organism: Rattus norvegicus; assay: Effect of vesamicol on the accumulation in rat brain in group 2 (n=3); format: ADME, organism-based; conditions: in vivo
Rattus norvegicus [33] = organism: Rattus norvegicus; assay: Tissue distribution in rat heart after 180 minutes (n=3); format: ADME, organism-based; conditions: in vivo, 3 h; outline: as §2
[34] = Ratio of effect of vesamicol on the accumulation between rat heart and blood in group 2; format: ADME, organism-based; outline: as §3
Rattus norvegicus [35] = organism: Rattus norvegicus; assay: Tissue distribution in rat gonads after 180 minutes (n=3); format: ADME, organism-based, Gonad; conditions: in vivo, 3 h; outline: as §2

**Q.** What does the source list for `O[C@@H]1CCN(Cc2cccc([125I])c2)C[C@H]1N1CCC(c2ccccc2)CC1` (stereo in doubt; (-))?
**A.** Dose/g (Rattus norvegicus [1]): 0.1%; Dose/g (Rattus norvegicus [2]): 3.71%; Dose/g (Rattus norvegicus [3]): 2.62%; Dose/g (Rattus norvegicus [4]): 5.9%; Dose/g (Rattus norvegicus [5]): 0.3%; Dose/g (Rattus norvegicus [6]): 0.19%; Dose/g (Rattus norvegicus [7]): 0.22%; Dose/g (Rattus norvegicus [8]): 3.27%; Kp [9]: 5.59; Dose/g (Rattus norvegicus [10]): 0.8%; Dose/g (Rattus norvegicus [11]): 0.18%; Dose/g (Rattus norvegicus [12]): 0.1%; Dose/g (Rattus norvegicus [13]): 1.32%; Dose/g (Rattus norvegicus [14]): 0.12%; Dose/g (Rattus norvegicus [15]): 0.58%; Dose/g (Rattus norvegicus [16]): 1.28%; Dose/g (Rattus norvegicus [17]): 0.68%; Dose/g (Rattus norvegicus [18]): 0.83%; Dose/g (Rattus norvegicus [19]): 1.17%; Kp [20]: 6.45; Dose/g (Rattus norvegicus [21]): 0.75%; Dose/g (Rattus norvegicus [22]): 0.11%; Dose/g (Rattus norvegicus [23]): 0.59%; Dose/g (Rattus norvegicus [24]): 0.99%; Dose/g (Rattus norvegicus [25]): 0.16%; Dose/g (Rattus norvegicus [26]): 2.67%; Dose/g (Rattus norvegicus [27]): 0.28%; Dose/g (Rattus norvegicus [28]): 5.87%; Ratio (Rattus norvegicus [29]): 6.87; Dose/g (Rattus norvegicus [30]): 2.36%; Ratio (Rattus norvegicus [31]): 4.27; Dose/g (Rattus norvegicus [32]): 0.34%; Dose/g (Rattus norvegicus [33]): 0.5%; Kp [34]: 2.4; Dose/g (Rattus norvegicus [35]): 0.2%
